Assay results taken from ChEMBL document CHEMBL1135767, “Synthesis and initial evaluation for in vivo chelation of Pu(IV) of a mixed octadentate spermine-based ligand containing 4-carbamoyl-3-hydroxy-1-methyl-2(1H)-pyridinone and 6-carbamoyl-1-hydroxy-2(1H)-pyridinone” (2002).
Values joined by “and” are separate entries in the source; they are usually repeats but may differ in a detail not shown here. Equal values may be shown once.

What was measured:
Mus musculus [1] = experiment: Removal of [238Pu] (i.v.) from mice by ligand injected 30 uM/kg intraperitoneally at 1 hr from soft tissue; assay type: functional
Outline: (§1)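 238Pu(IV) citrate given iv to mice; ligand 30 µmol/kg (in 0.14 M NaCl, pH 7.4, volume scaled to body weight) injected ip at 1 h; killed at 24 h. Five mice per cage, excreta pooled per cage, chow from 4 h. Tissue and excreta Pu were counted by liquid scintillation alpha counting and given as %ID normalized to 100% recovery, mean ± SD.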

Mus musculus [2] = experiment: Removal of [238Pu] (i.v.) from mice by ligand injected 30 uM/kg orally at 3 min fasted after iv injection from liver tissue; assay type: functional
Outline: (§2)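 Mice fasted 16 h got iv 238Pu(IV) citrate, then ligand 30 µmol/kg by gastric tube at 3 min (HOPO in 0.14 M NaCl, pH 7.4; weight-adjusted volume). Chow was given at 4 h and the mice were killed at 24 h. Tissues and pooled per-cage excreta were liquid-scintillation alpha-counted and expressed as %ID normalized to 100% recovery.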

Mus musculus [3] = experiment: Removal of [238Pu] (i.v.) from mice by ligand injected 30 uM/kg orally at 3 min fasted after iv injection from skeleton; assay type: functional; outline: as §2
Mus musculus [4] = experiment: Removal of [238Pu] (i.v.) from mice by ligand injected 30 uM/kg orally at 3 min normally fed after iv injection from kidneys; assay type: functional, Kidney
Outline: (§3)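 Normally fed mice got iv 238Pu(IV) citrate, then ligand 30 µmol/kg by gastric tube at 3 min, in 0.14 M NaCl pH 7.4 with weight-adjusted volume. The mice were killed at 24 h, with five per cage and excreta pooled per cage. Pu was counted by liquid scintillation alpha counting and reported as %ID normalized to 100% recovery.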

Mus musculus [5] = experiment: Removal of [238Pu] (i.v.) from mice by ligand injected 30 uM/kg intraperitoneally at 1 hr from liver tissue; assay type: functional; outline: as §1
Mus musculus [6] = experiment: Removal of [238Pu] (i.v.) from mice by ligand injected 30 uM/kg orally at 3 min fasted after iv injection from urine excretia; assay type: functional; outline: as §2
Mus musculus [7] = experiment: Removal of [238Pu] (i.v.) from mice by ligand injected 30 uM/kg orally at 3 min normally fed after iv injection from feces and GI contents; assay type: functional; outline: as §3
Mus musculus [8] = experiment: Removal of [238Pu] (i.v.) from mice by ligand injected 30 uM/kg intraperitoneally at 1 hr from skeleton; assay type: functional; outline: as §1
Mus musculus [9] = experiment: Removal of [238Pu] (i.v.) from mice by ligand injected 30 uM/kg orally at 3 min normally fed after iv injection from liver tissue; assay type: functional; outline: as §3
Mus musculus [10] = experiment: Removal of [238Pu] (i.v.) from mice by ligand injected orally at 3 min normally fed after iv injection from skeleton; assay type: functional; outline: as §3
Mus musculus [11] = experiment: Removal of [238Pu] (i.v.) from mice by ligand injected 30 umol/kg intraperitoneally at 1 hr from skeleton; assay type: functional; outline: as §1
Mus musculus [12] = experiment: Removal of [238Pu] (i.v.) from mice by ligand injected 30 uM/kg ip at 1 hr from feces and GI contents; assay type: functional
Outline: (§4)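 Mice received iv 238Pu(IV) citrate, then ip ligand (30 µmol/kg, 0.14 M NaCl pH 7.4) at 1 h. Feces plus GI contents were collected to 24 h kill, pooled per five-mouse cage and alpha-counted by liquid scintillation. Values are %ID normalized to total recovery. SD applies only to multiply replicated groups.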

Mus musculus [13] = experiment: Removal of [238Pu] (i.v.) from mice by ligand injected 30 uM/kg intraperitoneally at 1 hr from kidneys; assay type: functional, Kidney; outline: as §1
Mus musculus [14] = experiment: Removal of [238Pu] (i.v.) from mice by ligand injected 30 uM/kg at 3 min normally fed after iv injection from urine excretia; assay type: functional; outline: as §3
Mus musculus [15] = experiment: Removal of [238Pu] (i.v.) from mice by ligand injected 30 uM/kg intraperitoneally at 1 hr from whole body; assay type: functional; outline: as §1
Mus musculus [16] = experiment: Removal of [238Pu] (i.v.) from mice by ligand injected 30 uM/kg orally at 3 min normally fed after iv injection from soft tissue; assay type: functional; outline: as §3
Mus musculus [17] = experiment: Removal of [238Pu] (i.v.) from mice by ligand injected 30 uM/kg orally at 3 min fasted after iv injection from soft tissue; assay type: functional; outline: as §2
Mus musculus [18] = experiment: Removal of [238Pu] (i.v.) from mice by ligand injected 30 uM/kg intraperitoneally at 1 hr from urine excretia; assay type: functional; outline: as §1
Mus musculus [19] = experiment: Removal of [238Pu] (i.v.) from mice by ligand injected 30 uM/kg ip at 1 hr and orally at 3 min after iv injection from kidneys; assay type: functional, Kidney
Outline: (§5)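 Kidney Pu (%ID) at 24 h after iv 238Pu(IV) citrate was measured in mice given ligand 30 µmol/kg by one of two routes: ip at 1 h, or by gastric tube at 3 min to 16 h-fasted or normally fed mice. Kidneys were alpha-counted by liquid scintillation, and data were normalized to 100% recovery.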

Mus musculus [20] = experiment: Removal of [238Pu] (i.v.) from mice by ligand injected 30 uM/kg orally at 3 min fasted after iv injection from feces and GI contents; assay type: functional; outline: as §2
Mus musculus [21] = experiment: Removal of [238Pu] (i.v.) from mice by ligand injected 30 uM/kg orally at 3 min normally fed after iv injection from whole body; assay type: functional; outline: as §3
Mus musculus [22] = experiment: Removal of [238Pu] (i.v.) from mice by ligand injected 30 uM/kg orally at 3 min fasted after iv injection from whole body; assay type: functional; outline: as §2
Mus musculus [23] = experiment: Removal of [238Pu] (i.v.) from mice by ligand injected 30 uM/Kg ip at 1 hr from feces and GI contents; assay type: functional; outline: as §4
Mus musculus [24] = experiment: Removal of [238Pu] (i.v.) from mice by ligand injected 30 uM/Kg intraperitoneally at 1 hr from skeleton; assay type: functional; outline: as §1
Mus musculus [25] = experiment: Removal of [238Pu] (i.v.) from mice by ligand injected 30 uM/Kg orally at 3 min fasted after iv injection from skeleton; assay type: functional; outline: as §2
Mus musculus [26] = experiment: Removal of [238Pu] (i.v.) from mice by ligand injected 30 uM/Kg orally at 3 min fasted after iv injection from soft tissue; assay type: functional; outline: as §2
Mus musculus [27] = experiment: Removal of [238Pu] (i.v.) from mice by ligand injected 30 uM/Kg intraperitoneally at 1 hr from kidneys; assay type: functional, Kidney; outline: as §1
Mus musculus [28] = experiment: Removal of [238Pu] (i.v.) from mice by ligand injected 30 uM/Kg orally at 3 min fasted after iv injection from feces and GI contents; assay type: functional; outline: as §2
Mus musculus [29] = experiment: Removal of [238Pu] (i.v.) from mice by ligand injected 30 uM/Kg orally at 3 min fasted after iv injection from whole body; assay type: functional; outline: as §2
Mus musculus [30] = experiment: Removal of [238Pu] (i.v.) from mice by ligand injected 30 uM/Kg intraperitoneally at 1 hr from liver tissue; assay type: functional; outline: as §1
Mus musculus [31] = experiment: Removal of [238Pu] (i.v.) from mice by ligand injected 30 uM/Kg intraperitoneally at 1 hr from urine excretia; assay type: functional; outline: as §1
Mus musculus [32] = experiment: Removal of [238Pu] (i.v.) from mice by ligand injected 30 uM/Kg intraperitoneally at 1 hr from whole body; assay type: functional; outline: as §1
Mus musculus [33] = experiment: Removal of [238Pu] (i.v.) from mice by ligand injected 30 uM/Kg intraperitoneally at 1 hr from soft tissue; assay type: functional; outline: as §1
Mus musculus [34] = experiment: Removal of [238Pu] (i.v.) from mice by ligand injected 30 uM/Kg orally at 3 min fasted after iv injection from urine excretia; assay type: functional; outline: as §2
Mus musculus [35] = experiment: Removal of [238Pu] (i.v.) from mice by ligand injected 30 uM/Kg ip at 1 hr and orally at 3 min after iv injection from kidneys; assay type: functional, Kidney; outline: as §5
Mus musculus [36] = experiment: Removal of [238Pu] (i.v.) from mice by ligand injected 30 uM/Kg orally at 3 min fasted after iv injection from liver tissue; assay type: functional; outline: as §2

O=C(NCCCN(CCCCN(CCCNC(=O)c1cccc(=O)n1O)C(=O)c1cccc(=O)n1O)C(=O)c1cccc(=O)n1O)c1cccc(=O)n1O
ID (Mus musculus [1]): 1.6% and 0.8% | ID (Mus musculus [2]): 11% and 4.2% | ID (Mus musculus [3]): 12% and 8% | ID (Mus musculus [4]): 0.2% | ID (Mus musculus [5]): 8.9% and 5.4% | ID (Mus musculus [6]): 26% | ID (Mus musculus [7]): 57% | ID (Mus musculus [8]): 8% | ID (Mus musculus [9]): 5.9% | ID (Mus musculus [10]): 8.8% | ID (Mus musculus [11]): 7.5% | ID (Mus musculus [12]): 57% and 65% | ID (Mus musculus [13]): 0.2% and 0.1% | ID (Mus musculus [14]): 27% | ID (Mus musculus [15]): 18% and 14% | ID (Mus musculus [16]): 1.5% | ID (Mus musculus [17]): 1.3% and 1.1% | ID (Mus musculus [18]): 25% and 21% | ID (Mus musculus [19]): 0.1% | ID (Mus musculus [20]): 51% and 60% | ID (Mus musculus [21]): 16% | ID (Mus musculus [22]): 24% and 14%

Cn1ccc(C(=O)NCCCN(CCCCN(CCCNC(=O)c2ccn(C)c(=O)c2O)C(=O)c2cccc(=O)n2O)C(=O)c2cccc(=O)n2O)c(O)c1=O
ID (Mus musculus [1]): 1% | ID (Mus musculus [2]): 2.2% | ID (Mus musculus [3]): 7.8% | ID (Mus musculus [4]): 0.1% | ID (Mus musculus [5]): 11% | ID (Mus musculus [6]): 28% | ID (Mus musculus [7]): 58% | ID (Mus musculus [8]): 9.1% | ID (Mus musculus [9]): 2.4% | ID (Mus musculus [10]): 7.4% | ID (Mus musculus [12]): 51% | ID (Mus musculus [13]): 0.2% | ID (Mus musculus [14]): 31% | ID (Mus musculus [15]): 22% | ID (Mus musculus [16]): 0.9% | ID (Mus musculus [17]): 0.8% | ID (Mus musculus [18]): 27% | ID (Mus musculus [19]): 0.09% | ID (Mus musculus [20]): 61% | ID (Mus musculus [21]): 11% | ID (Mus musculus [22]): 11%

O=C([O-])CN(CCN(CC(=O)[O-])CC(=O)[O-])CCN(CC(=O)[O-])CC(=O)[O-].[Ca+2].[Na+].[Na+].[Na+] [PENTETATE CALCIUM TRISODIUM]
ID (Mus musculus [23]): 8.4% | ID (Mus musculus [24]): 14% | ID (Mus musculus [25]): 40% | ID (Mus musculus [26]): 5.1% | ID (Mus musculus [27]): 1.2% | ID (Mus musculus [28]): 6.5% | ID (Mus musculus [29]): 79% | ID (Mus musculus [30]): 19% | ID (Mus musculus [31]): 55% | ID (Mus musculus [32]): 37% | ID (Mus musculus [33]): 2.9% | ID (Mus musculus [34]): 15% | ID (Mus musculus [35]): 0.7% | ID (Mus musculus [36]): 33%
